ChEMBL document CHEMBL4007452, “Discovery of an Orally Selective Inhibitor of Signal Transducer and Activator of Transcription 3 Using Advanced Multiple Ligand Simultaneous Docking” (J Med Chem, 2017)
pKi: −log10 of the molar value. Calls of active or inactive are those of the source. The rule behind the calls is not given here.

Columns and labels:
[1] = test system: CCRF S-180; assay: Anticancer activity against […] cells xenografted in BALB/c nude mouse assessed as reduction in tumor weight at 5 mg/kg, po measured after 21 days relative to vehicle control; format: functional; set-up: scale not given: the % may be the effect or the level left
Method in brief: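 Male mice, 4 weeks old, given s.c. flank S180 mouse sarcoma cells (3 x 10^6). From day 2, 10 mice per group received saline vehicle, oral drug at 5 mg/kg, or i.p. drug at 1 mg/kg, each dissolved in saline. Therapy ran 21 days; tumor weight and body weight were recorded.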

[2] = target: Epidermal growth factor receptor (Homo sapiens) (UniProt P00533); assay: Inhibition of EGFR in human UW426 cells assessed as reduction in p-Akt level at 1 to 2.5 uM after 24 hrs by immunoblot analysis; format: cell-based
Epidermal growth factor receptor (Homo sapiens), sequence (P00533 whole entry): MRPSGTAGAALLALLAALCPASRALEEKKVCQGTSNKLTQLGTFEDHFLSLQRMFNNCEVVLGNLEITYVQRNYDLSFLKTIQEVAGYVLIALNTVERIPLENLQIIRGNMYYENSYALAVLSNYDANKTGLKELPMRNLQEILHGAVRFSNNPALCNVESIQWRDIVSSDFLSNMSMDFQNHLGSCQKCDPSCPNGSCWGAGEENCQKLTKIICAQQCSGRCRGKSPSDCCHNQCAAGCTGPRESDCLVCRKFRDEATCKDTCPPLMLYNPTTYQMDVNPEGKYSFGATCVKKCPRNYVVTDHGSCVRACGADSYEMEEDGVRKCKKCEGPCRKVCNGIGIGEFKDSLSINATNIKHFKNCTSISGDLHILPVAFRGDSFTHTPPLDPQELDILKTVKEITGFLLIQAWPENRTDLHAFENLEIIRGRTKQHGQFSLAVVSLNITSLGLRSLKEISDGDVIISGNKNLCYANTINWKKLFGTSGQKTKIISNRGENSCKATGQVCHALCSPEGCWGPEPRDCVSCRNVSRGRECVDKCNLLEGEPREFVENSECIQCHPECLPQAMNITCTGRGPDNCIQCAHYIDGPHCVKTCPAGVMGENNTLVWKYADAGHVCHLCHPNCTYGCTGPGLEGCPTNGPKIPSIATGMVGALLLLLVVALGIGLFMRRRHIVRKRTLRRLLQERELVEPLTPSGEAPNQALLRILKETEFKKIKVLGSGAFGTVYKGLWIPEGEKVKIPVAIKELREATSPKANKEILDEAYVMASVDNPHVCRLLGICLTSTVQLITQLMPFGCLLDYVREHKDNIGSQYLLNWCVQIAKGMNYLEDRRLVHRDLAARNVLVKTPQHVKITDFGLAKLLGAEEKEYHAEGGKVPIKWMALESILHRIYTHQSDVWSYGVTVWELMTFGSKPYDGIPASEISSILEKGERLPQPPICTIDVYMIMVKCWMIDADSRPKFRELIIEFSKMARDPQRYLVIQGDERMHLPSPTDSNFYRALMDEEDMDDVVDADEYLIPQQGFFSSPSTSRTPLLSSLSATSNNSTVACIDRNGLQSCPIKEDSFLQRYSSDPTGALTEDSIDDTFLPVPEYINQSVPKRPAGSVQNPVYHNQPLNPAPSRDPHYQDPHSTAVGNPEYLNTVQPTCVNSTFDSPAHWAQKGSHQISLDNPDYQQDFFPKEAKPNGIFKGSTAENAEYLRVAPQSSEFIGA
Method in brief: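 UW426 cells at 60–80% confluence were treated 24 h at 1-2.5 µM with 10% FBS, against a DMSO control, then immunoblotted.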

[3] = Clearance in Sprague-Dawley rat plasma at 10 mg/kg, po measured after 24 hrs by UPLC analysis; format: ADME, organism-based
Method in brief: (§1)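 Parameters were derived from the concentration-time profiles. The bioanalytical method was validated to FDA guidelines for selectivity, linearity, LLOQ, accuracy, precision, recovery, matrix effect and stability.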

[4] = target: Signal transducer and activator of transcription 3 (Homo sapiens, UniProt P40763); assay: Displacement of 5-FAM-SpYLPQTV from STAT3 (unknown origin) at pY705 site after 30 mins by fluorescence polarization assay
Signal transducer and activator of transcription 3, sequence (P40763 whole entry): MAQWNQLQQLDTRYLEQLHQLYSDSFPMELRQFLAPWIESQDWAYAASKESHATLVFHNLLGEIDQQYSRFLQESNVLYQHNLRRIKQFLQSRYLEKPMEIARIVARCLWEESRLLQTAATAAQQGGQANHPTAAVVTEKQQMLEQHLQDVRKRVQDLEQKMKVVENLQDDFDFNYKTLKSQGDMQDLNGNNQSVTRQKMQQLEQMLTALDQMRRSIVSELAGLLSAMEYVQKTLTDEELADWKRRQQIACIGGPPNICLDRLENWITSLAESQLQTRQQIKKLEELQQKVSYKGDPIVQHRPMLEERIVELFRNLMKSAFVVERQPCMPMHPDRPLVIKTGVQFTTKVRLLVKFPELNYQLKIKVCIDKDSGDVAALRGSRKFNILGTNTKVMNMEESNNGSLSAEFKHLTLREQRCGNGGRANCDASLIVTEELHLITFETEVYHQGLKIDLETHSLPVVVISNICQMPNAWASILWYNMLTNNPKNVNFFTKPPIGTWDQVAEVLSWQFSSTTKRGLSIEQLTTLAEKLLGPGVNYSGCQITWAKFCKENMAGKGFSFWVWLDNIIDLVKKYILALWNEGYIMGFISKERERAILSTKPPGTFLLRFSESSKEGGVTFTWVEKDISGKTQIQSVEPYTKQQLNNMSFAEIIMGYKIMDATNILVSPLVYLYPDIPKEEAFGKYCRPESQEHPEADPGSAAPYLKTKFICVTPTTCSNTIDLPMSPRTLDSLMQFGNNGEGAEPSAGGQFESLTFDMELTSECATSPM

[5] = test system: Rattus norvegicus; assay: AUMC (0 to t) in Sprague-Dawley rat plasma at 10 mg/kg, po measured after 24 hrs by UPLC analysis; format: ADME, organism-based; conditions: in vivo
Method in brief: as §1, with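 “Rat plasma sampled from 2 min to 24 h after a single i.v. (1 mg/kg) or p.o. (10 mg/kg) dose. Parameters” for “Parameters”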

[6] = test system: Mus musculus; assay: Toxicity in BALB/c nude mouse xenografted with human MDA-MB-231 cells assessed as reduction in body weight at 2.5 to 10 mg/kg, po qd administered for 32 days; format: organism-based; conditions: in vivo, 768 h
Method in brief: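 MDA-MB-231 cells (5 x 10^6) were implanted s.c. in the flank of 6-week-old female athymic BALB/c nude mice. Oral dosing started at a tumor volume of about 100 mm3, with 8 mice per group and a saline vehicle control. […] Body weight was tracked over the 32-day treatment.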

[7] = test system: MDA-MB-231; assay: Anticancer activity against human MDA-MB-231 cells xenografted in BALB/c nude mouse assessed as reduction in tumor volume at 2.5 mg/kg, po qd administered for 32 days; format: functional; set-up: scale not given: the % may be the effect or the level left
Method in brief: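 Female athymic BALB/c nude mice, 6 weeks old, bearing s.c. flank MDA-MB-231 xenografts (5 x 10^6 cells). Dosing began at about 100 mm3 tumor volume; 8 mice per group, one tumor each. Drug was given orally in saline, with a saline vehicle control, for 32 days. Caliper L and W measured every other day; volume = 0.5236×L×W².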

[8] = Oral bioavailability in Sprague-Dawley rat at 10 mg/kg measured after 24 hrs by UPLC analysis; format: ADME, organism-based; conditions: in vivo
[9] = MRT (0 to t) in Sprague-Dawley rat plasma at 10 mg/kg, po measured after 24 hrs by UPLC analysis; format: ADME, organism-based
Method in brief: as §1, with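 “Rat plasma sampled from 2 min to 24 h after a single i.v. (1 mg/kg) or p.o. (10 mg/kg) dose. Parameters” for “Parameters”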

[10] = MRT (0 to t) in Sprague-Dawley rat plasma at 1 mg/kg, iv measured after 24 hrs by UPLC analysis; format: ADME, organism-based
Method in brief: as §1, with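 “Rat plasma sampled from 2 min to 24 h after a single i.v. (1 mg/kg) or p.o. (10 mg/kg) dose. Parameters” for “Parameters”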

[11] = Terminal half life in Sprague-Dawley rat plasma at 1 mg/kg, iv measured after 24 hrs by UPLC analysis; format: ADME, organism-based; conditions: read-out: beta t1/2 (converted)
Method in brief: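 Rats dosed i.v. or p.o. Plasma concentrations followed from 2 min to 24 h after dosing. The bioanalytical method was validated to FDA guidelines for selectivity, linearity, LLOQ, accuracy, precision, recovery, matrix effect and stability.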

[12] = target: T1, Signal transducer and activator of transcription 1-alpha/beta (Homo sapiens) (UniProt P42224); assay: Inhibition of STAT1 in human MDA-MB-231 cells assessed as reduction in IFN-gamma-induced STAT1 phosphorylation at 2.5 to 5 uM preincubated for 2 hrs followed by IFN-gamma stimulation measured after 30 mins by Western blot analysis; format: cell-based
T1 sequence (whole entry): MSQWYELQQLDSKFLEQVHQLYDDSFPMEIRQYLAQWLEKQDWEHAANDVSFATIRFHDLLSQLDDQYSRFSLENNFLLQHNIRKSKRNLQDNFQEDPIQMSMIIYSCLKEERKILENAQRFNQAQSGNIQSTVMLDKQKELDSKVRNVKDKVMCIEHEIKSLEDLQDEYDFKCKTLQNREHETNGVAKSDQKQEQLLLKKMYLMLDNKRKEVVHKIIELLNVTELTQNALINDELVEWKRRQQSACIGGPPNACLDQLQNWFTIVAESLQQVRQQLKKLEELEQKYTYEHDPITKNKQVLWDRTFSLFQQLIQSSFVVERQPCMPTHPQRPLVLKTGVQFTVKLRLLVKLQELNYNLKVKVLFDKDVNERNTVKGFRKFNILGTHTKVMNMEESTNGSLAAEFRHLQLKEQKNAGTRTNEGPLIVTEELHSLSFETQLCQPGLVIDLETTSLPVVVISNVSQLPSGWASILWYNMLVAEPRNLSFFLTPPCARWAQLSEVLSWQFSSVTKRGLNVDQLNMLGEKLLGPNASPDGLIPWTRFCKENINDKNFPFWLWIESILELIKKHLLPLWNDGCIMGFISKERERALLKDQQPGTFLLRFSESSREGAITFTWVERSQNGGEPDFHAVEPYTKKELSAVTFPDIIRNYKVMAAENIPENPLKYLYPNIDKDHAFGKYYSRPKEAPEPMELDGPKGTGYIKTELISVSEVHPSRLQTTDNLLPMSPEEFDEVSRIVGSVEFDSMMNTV
Method in brief: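 MDA-MB-231 cells were allowed to adhere overnight, then serum-starved. They were pretreated 2 h with 2.5-5 µM compound or DMSO and stimulated with IFN-γ (50 ng/mL). Cells were harvested after 30 min and immunoblotted for P-STAT1(Y701) and T-STAT1.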

Question: For `NS(=O)(=O)c1cccc2c1C(=O)C=C(Nc1ccccc1N1CCNCC1)C2=O`, which Activity [1] is on record?
Answer: The Activity was 72.74%.

Question: And the inhibition [2]?
Answer: The inhibition was “inactive”.

Question: What about the CL/F [3] of the same compound?
Answer: Its CL/F is 196 mL/min/kg.

Question: And the pKi [4]?
Answer: Its pKi is 6.36.

Question: What about the AUMCt [5] of the same compound?
Answer: The AUMCt was 1622.6 hr2.ng/ml.

Question: What about the Activity [6] of the same compound?
Answer: Its Activity is “Non-Toxic”.

Question: What about the Activity [7] of the same compound?
Answer: The Activity was 53%.

Question: And the bioavailability [8]?
Answer: The bioavailability was 44.7%.

Question: And the MRT last at 24 h [9]?
Answer: Its MRT last at 24 h is 112 min.

Question: And the MRT last at 24 h [10]?
Answer: Its MRT last at 24 h is 33 min.

Question: And the half-life [11]?
Answer: Its half-life is 42.6 min.

Question: What about the inhibition [12] of the same compound?
Answer: The inhibition was “inactive”.
